One may read the IC50 as the concentration at which inhibition is half-maximal.

Data set [1] deals with T1, Prostaglandin E synthase (Homo sapiens) (UniProt O14684).
T1 sequence (whole entry): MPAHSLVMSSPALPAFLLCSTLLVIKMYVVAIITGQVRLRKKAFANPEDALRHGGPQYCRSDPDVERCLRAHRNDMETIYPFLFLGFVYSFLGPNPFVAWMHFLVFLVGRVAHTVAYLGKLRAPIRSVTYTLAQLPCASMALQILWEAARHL
In words: Inhibition of PGES-1 in human A549 cell microsomes using PGH2 as substrate assessed as remaining enzyme activity of interleukin-1beta-stimulated PGE2 production at 10 uM incubated for 15 mins post interleukin-1beta challenge for 72 hrs by RP-HPLC analysis. In short, it runs like this:
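Microsomes from A549 cells stimulated with 2 ng/mL IL-1β for 72 h (pellet after 10,000 × g then 174,000 × g spins), diluted in 0.1 M potassium phosphate pH 7.4 with 2.5 mM glutathione. Compound at 10 µM preincubated 15 min at 4 °C, then 20 µM PGH2 added for 1 min at 4 °C. Stopped with FeCl2/citric acid containing 11β-PGE2 internal standard. PGE2 isolated by solid-phase extraction and quantified by RP-HPLC. Activity given as % of uninhibited control, mean ± S.E.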

Data set [2] has as its system RAW264.7. In words: Cytotoxicity against mouse RAW264.7 cells assessed as cell viability at 1 to 10 uM after 24 hrs in presence of LPS by MTT assay. The class given is cell-based. The conditions noted are these: raw264.7, 24 h. A digest of the protocol:
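RAW 264.7 macrophages treated with compounds at 1 or 10 µM in the presence of LPS for 24 h; viability read by MTT assay. Experiments run at least twice.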
On the technique in general: Tetrazolium assays rely on reduction of a dye to a coloured formazan, in cell work by metabolically active cells.

Data set [3] concerns RAW264.7. In words: Suppression of PGE2 production in LPS-induced mouse RAW264.7 cells after 24 hrs by enzyme immunoassay. The settings on record: RAW264.7, 24 h. The format is functional, cell-based. A digest of the protocol: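 RAW 264.7 cells stimulated with LPS and treated with compound for 24 h, first screened at 1 or 10 µM. Compounds giving >50% suppression went on to IC50 determination. PGE2 in medium measured by EIA. NS398 at 3 µM served as positive control. Runs done at least twice.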

The target of a further data set is T2, Prostaglandin E synthase (Homo sapiens, UniProt O14684).
T2 sequence (O14684 whole entry): T1 sequence (whole entry)
In words: Inhibition of PGES-1 in human A549 cell microsomes using PGH2 as substrate assessed as suppression of interleukin-1beta-stimulated PGE2 production incubated for 15 mins post interleukin-1beta challenge for 72 hrs by RP-HPLC analysis. A digest of the protocol: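 Enzyme source was A549 microsomes after 72 h IL-1β (2 ng/mL) stimulation, in 0.1 M potassium phosphate pH 7.4 with 2.5 mM GSH. Compounds preincubated 15 min at 4 °C over a concentration range, then 20 µM PGH2 added for 1 min at 4 °C. Reaction stopped, PGE2 recovered by solid-phase extraction and measured by RP-HPLC against 11β-PGE2.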

The target in data set [4] is T1, Prostaglandin E synthase (Homo sapiens). In words: Potency index, ratio of IC50 for MK-886 to IC50 for test compound for inhibition of PGES-1 in human A549 cell microsomes. The class given is cell-based.
For data set [5], the system named is RAW264.7. In words: Potency index, ratio of IC50 for NS398 to IC50 for test compound for suppression of PGE2 production in LPS-induced mouse RAW264.7 cells. The class given is functional.
The test system of data set [6] is RAW264.7. In words: Suppression of NO production in LPS-induced mouse RAW264.7 cells by Griess assay. The class given is functional, cell-based. A digest of the protocol:
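LPS (10 ng/mL)-stimulated RAW 264.7 cells co-incubated with compound at 0.1–10 nM. Nitrite in supernatant read with Griess reagent. Means ± SD of three samples; ANOVA with Dunnett's test.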
On the technique in general: Nitrite, measured by Griess reagent, commonly stands in for NO production.

Molecules are shown by their SMILES.

For `COc1ccc(S(=O)(=O)N(Nc2ccccc2)C(=O)Oc2ccc(OCc3ccccc3)cc2)cc1`, in data set [1], the Activity came to 62.6%. Moreover, the Cytotoxic concentration entry in the data set with RAW264.7 [2] was “>= 10 uM”. Also, the IC50 was 50 nM in the data set on RAW264.7 [3] and greater than 10000 nM at Prostaglandin E synthase.
As for `Cc1cc(C)c(S(=O)(=O)N(Nc2ccccc2)C(=O)Oc2ccc(OCc3ccccc3)cc2)c(C)c1`, the Cytotoxic concentration in the data set on RAW264.7 [2] was greater than 1 µM. Further, the IC50 in the data set with RAW264.7 [3] came out at 81.5 nM.
As for `COc1ccc(OC(=O)N(Nc2ccccc2)S(=O)(=O)c2ccc(OC)cc2)cc1`, the Cytotoxic concentration with RAW264.7 [2] is greater than 10 µM. The compound further had an IC50 with RAW264.7 [3] of 490 nM.
Turning to `COc1ccc(S(=O)(=O)N(Nc2ccccc2)C(=O)Oc2ccc3c(c2)CCC3)cc1`, in data set [1], the Activity is 18.5%. Also, the Ratio IC50 in data set [4] worked out at 30; in the data set on RAW264.7 [5] it was 1.5. Besides, the Cytotoxic concentration with RAW264.7 [2] is greater than 10 µM. For the same compound, the IC50 with RAW264.7 [3] was 4.5 nM; with RAW264.7 [6] it was 6.9 nM; at Prostaglandin E synthase it was 70 nM.
`O=C(Oc1ccc(OCc2ccccc2)cc1)N(Nc1ccccc1)S(=O)(=O)c1ccc(-c2ccccc2)cc1`: the Cytotoxic concentration in the data set on RAW264.7 [2] was greater than 1 µM. The compound further came in with an IC50 in the data set with RAW264.7 [3] of 93 nM.
As for `COc1ccc(S(=O)(=O)N(Nc2ccccc2)C(=O)Oc2ccccc2OC)cc1`, in the data set on RAW264.7 [2], the Cytotoxic concentration is greater than 10 µM. This compound also gave an IC50 with RAW264.7 [3] of 165 nM.
In the case of `Cc1ccc(S(=O)(=O)N(Nc2ccccc2)C(=O)Oc2ccccc2)cc1`, in the data set with RAW264.7 [2], the Cytotoxic concentration is greater than 10 µM. In the data set with RAW264.7 [3], the IC50 was found to be 5720 nM.
For the compound `CCCc1ccc(S(=O)(=O)N(Nc2ccccc2)C(=O)Oc2ccc(Oc3ccccc3)cc2)cc1`, the Cytotoxic concentration in the data set with RAW264.7 [2] is greater than 1 µM. In the data set with RAW264.7 [3], this compound came in with a 50% inhibitory concentration (IC50) of 134 nM.
For the compound `O=C(Oc1ccccc1)N(Nc1ccccc1)S(=O)(=O)c1ccccc1`, the Activity in data set [1] is 63.6%. The concentration for half-maximal inhibition (IC50) at Prostaglandin E synthase was greater than 10000 nM.
`Cc1ccc(S(=O)(=O)N(Nc2ccccc2)C(=O)Oc2ccc(OCc3ccccc3)cc2)cc1`: the Activity in data set [1] came to 81.2%. For the same compound, the Cytotoxic concentration entry with RAW264.7 [2] was “>= 10 uM”. The IC50 in the data set on RAW264.7 [3] was 32.6 nM; at Prostaglandin E synthase, greater than 10000 nM.
`CCc1ccc(OC(=O)N(Nc2ccccc2)S(=O)(=O)c2ccc(OC)cc2)cc1`: the Activity in data set [1] was determined as 63.6%. Moreover, the Cytotoxic concentration in the data set with RAW264.7 [2] was greater than 10 µM. Further, the half-maximal inhibitory concentration (IC50) with RAW264.7 [3] is 28.5 nM; at Prostaglandin E synthase, greater than 10000 nM.
Regarding `CC(C)(C)c1ccc(S(=O)(=O)N(Nc2ccccc2)C(=O)Oc2ccc(OCc3ccccc3)cc2)cc1`, the Activity in data set [1] was determined as 79.9%. Moreover, the Cytotoxic concentration in the data set with RAW264.7 [2] was greater than 1 µM. Also, the IC50 in the data set with RAW264.7 [3] was 56.9 nM; at Prostaglandin E synthase, greater than 10000 nM.
Take `O=C(Oc1ccc(Oc2ccccc2)cc1)N(Nc1ccccc1)S(=O)(=O)c1ccc(-c2ccccc2)cc1`: the Cytotoxic concentration in the data set on RAW264.7 [2] was greater than 1 µM. This compound gave a concentration for half-maximal inhibition (IC50) in the data set with RAW264.7 [3] of 161 nM.
Take `COc1ccc(OC(=O)N(Nc2ccccc2)S(=O)(=O)c2ccccc2)cc1`: in the data set with RAW264.7 [2], the Cytotoxic concentration was greater than 10 µM. The compound further had a half-inhibitory concentration (IC50) in the data set with RAW264.7 [3] of 584 nM.
On to `Cc1cc(C)c(S(=O)(=O)N(Nc2ccccc2)C(=O)Oc2ccc(Oc3ccccc3)cc2)c(C)c1`, for which the Cytotoxic concentration with RAW264.7 [2] is greater than 1 µM. In addition, it took 177 nM to reach half-maximal inhibition in the data set on RAW264.7 [3] (IC50).
With `COc1ccccc1OC(=O)N(Nc1ccccc1)S(=O)(=O)c1ccc(C)cc1`, the Activity in data set [1] came to 55.7%. In addition, the Cytotoxic concentration in the data set with RAW264.7 [2] was greater than 10 µM. Moreover, the values for the half-maximal inhibitory concentration (IC50) in the data set with RAW264.7 [3] and on Prostaglandin E synthase were 34.1 nM and greater than 10000 nM, respectively.
In the case of `CC(C)c1ccc2c(c1)c(SC(C)(C)C)c(CC(C)(C)C(=O)O)n2Cc1ccc(Cl)cc1`, in data set [1], the Activity came to 16.3%.
Regarding `COc1ccc(S(=O)(=O)N(Nc2ccccc2)C(=O)Oc2ccccc2)cc1`, the Cytotoxic concentration in the data set on RAW264.7 [2] was greater than 10 µM. The compound also returned an IC50 with RAW264.7 [3] of 4430 nM.
On to `COc1ccc(S(=O)(=O)N(Nc2ccccc2)C(=O)Oc2ccc(Oc3ccccc3)cc2)cc1`, for which the Activity in data set [1] came out at 37.1%. The Cytotoxic concentration with RAW264.7 [2] is greater than 10 µM. Further, the results for the half-maximal inhibitory concentration (IC50) with RAW264.7 [3] and on Prostaglandin E synthase were 17.1 nM and 6600 nM, respectively.
Turning to `Cc1ccc(OC(=O)N(Nc2ccccc2)S(=O)(=O)c2ccccc2)cc1`, the Cytotoxic concentration in the data set with RAW264.7 [2] is greater than 10 µM. This compound displayed an IC50 in the data set on RAW264.7 [3] of 1020 nM.
As for `Cc1ccc(OC(=O)N(Nc2ccccc2)S(=O)(=O)c2ccc(C)cc2)cc1`, the Activity in data set [1] was 41.3%. In addition, the Cytotoxic concentration in the data set with RAW264.7 [2] is greater than 10 µM. Also, the results for the 50% inhibitory concentration (IC50) in the data set on RAW264.7 [3] and on Prostaglandin E synthase were 1010 nM and 6100 nM, respectively.
The like results for `CCOc1ccc(OC(=O)N(Nc2ccccc2)S(=O)(=O)c2ccc(OC)cc2)cc1` were, in that order, 62.5%, greater than 10 µM, 20.5 nM and greater than 10000 nM.
